In data set [1] the target is T1, Human immunodeficiency virus type 1 reverse transcriptase (Human immunodeficiency virus 1, UniProt Q72547). In words: Inhibition of RNase H activity of HIV-1 HXB2 reverse transcriptase p66/p51 after 10 mins by fluorescence spectrophotometry. The essentials: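 His-p66/His-p51 RT from HIV-1 HXB2, 250 ng, with 250 nM 18-nt 3′-fluorescein RNA annealed to 5′-dabsyl DNA. Hydrolysis started by adding hybrid. 37°C, fluorescence (ex 475/em 520 nm) read every minute for 10 min. Percent inhibition from initial rates, plotted against log concentration. Triplicate.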

For data set [2], the system named is Human immunodeficiency virus 1. In words: Antiviral activity against HIV-1 isolate RF infected in human CEM-SS cells assessed as inhibition of virus induced cytopathic effect by XTT assay. It counts as functional, organism-based. Conditions: Human immunodeficiency virus 1, isolate RF. The procedure, abridged:
(§1)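 HIV-1 RF isolate in human T-cell line CEM-SS; XTT-based cell viability read-out following Weislow et al.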

Data set [3] can be described thus: Cytotoxicity against human CEM-SS cells by XTT assay. It counts as cell-based. The procedure, abridged: as §1
For orientation: Tetrazolium assays rely on reduction of a dye to a coloured formazan, in cell work by metabolically active cells.

In data set [4] the target is Human immunodeficiency virus type 1 reverse transcriptase (Human immunodeficiency virus 1) (UniProt Q72547). In words: Binding affinity to HIV-1 HXB2 reverse transcriptase p66/p51 at increased temperature by Van't Hoff analysis. The essentials: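 His-p66/His-p51 RT (4 nM) and RNA-DNA hybrid (250 nM) were run at 20, 25, 30 and 35°C. The reaction was started with substrate, incubated 30 min and quenched with EDTA. Product fluorescence was read, with quadruplicate dose-response curves at each temperature. Ki was fitted as v_i/v_o = 1/[1 + ([I]/Ki)], simple nontight-binding inhibition.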

Data set [5] has the same target. In words: Inhibition of RNase H activity of HIV-1 HXB2 reverse transcriptase p66/p51 pre-incubated with RNA-DNA hybrid followed by addition of compound and magnesium ions.
For data set [6] the target is unchanged. In words: Inhibition of RNase H activity of HIV-1 HXB2 reverse transcriptase p66/p51 preincubated with compound and RNA-DNA hybrid substrate followed by addition of magnesium ions.
Data set [7] shares this target. In words: Binding affinity to HIV-1 HXB2 reverse transcriptase p66/p51 assessed as changes in enzyme orientation on polypurine tract-containing RNA-DNA hybrid by FRET assay. The procedure, abridged: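 Single-molecule FRET. Substrate: 21-nt PPT:D2 RNA-DNA primer annealed at 1.2:1 to a biotinylated 50-nt DNA template. Cy5 acceptor near the template 3′ end; Cy3 donor on the RNase H C terminus of p66. His-p66/His-p51 RT is from the HXB2 isolate. Inhibitor was added at 10 μM final.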

Data set [8] has the same target. In words: Inhibition of DNA-dependent DNA polymerase activity of HIV1 HXB2 reverse transcriptase p66/p51at 50 uM after 10 mins by fluorescence spectrophotometry.
For data set [9], the target named is T1, Human immunodeficiency virus type 1 reverse transcriptase. In words: Inhibition of RNase H activity of HIV-1 reverse transcriptase. The procedure, abridged:
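Recombinant His-p66/His-p51 RT (HXB2) was mixed with inhibitor in DMSO, then the reaction was started with 18-bp hybrid (3′-fluorescein RNA/5′-dabsyl DNA). Run at 37°C for 10 min, read ex 475/em 520 nm every minute. IC50 from initial-rate % inhibition vs log[inhibitor], triplicate.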

Data set [10] has as its target Reverse transcriptase (Human immunodeficiency virus 2, UniProt Q06347). In words: Inhibition of RNase H activity of HIV-2 reverse transcriptase.

Structures are written as SMILES. Active and inactive are the calls of the source. No cut-off for these calls is given here. Bounds are passed on as bounds.

Sequence of Reverse transcriptase (Q06347 whole entry): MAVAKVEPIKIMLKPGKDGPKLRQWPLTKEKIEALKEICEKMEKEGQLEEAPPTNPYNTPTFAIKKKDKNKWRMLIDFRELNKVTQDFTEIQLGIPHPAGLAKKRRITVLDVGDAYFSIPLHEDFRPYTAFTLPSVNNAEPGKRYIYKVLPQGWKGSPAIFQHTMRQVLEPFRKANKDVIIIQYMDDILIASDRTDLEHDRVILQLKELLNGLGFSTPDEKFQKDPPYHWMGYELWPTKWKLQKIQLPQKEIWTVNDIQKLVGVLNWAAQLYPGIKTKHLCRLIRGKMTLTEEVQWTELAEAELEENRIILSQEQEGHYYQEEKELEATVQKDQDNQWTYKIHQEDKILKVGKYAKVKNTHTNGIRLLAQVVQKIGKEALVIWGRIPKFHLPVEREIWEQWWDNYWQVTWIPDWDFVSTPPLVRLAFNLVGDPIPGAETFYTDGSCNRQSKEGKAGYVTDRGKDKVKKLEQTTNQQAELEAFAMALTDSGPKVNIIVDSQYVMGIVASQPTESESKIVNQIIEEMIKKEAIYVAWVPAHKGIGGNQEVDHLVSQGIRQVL

What is called IC50 is the concentration that gives 50% inhibition. Regarding `Cc1sc2nc(-c3ccccc3)[nH]c(=O)c2c1C`, the IC50 in data set [1] was over 100 µM.
On the same count and under the same terms, in the case of `Cc1ccc(C(=O)Nc2sc(C)c(C)c2C(N)=O)cc1` it was 2.8 µM.
For `NC(=O)c1c(N)sc2c1CCCCCC2`, the IC50 in data set [1] is over 500 µM.
The same measure, in the same setting: in the case of `NC(=O)c1ccsc1N` it was over 500 µM; in that of `Cc1cc(Cl)ccc1CCC(=O)Nc1sc(C)c(C)c1C(N)=O`, over 500 µM.
The CC50 is the concentration giving 50% cytotoxicity. Take `NC(=O)c1c(N)sc2c1CCCCC2`: in data set [2], the IC50 was found to be 4.3 µM. In addition, the CC50 in data set [3] was found to be 19.9 µM. In [4], the outcome was inactive. Also, the inhibition result in data set [5] was “inactive”. Besides, the inhibition entry in data set [6] is “Active”. The outcome in data set [7] was Active.
Compound `NC(=O)c1c(NC(=O)COc2ccccc2)sc2c1CCCCC2` had an IC50 in data set [1] of 6.9 µM.
In data set [1], `Cc1sc(NC(=O)c2cccc([N+](=O)[O-])c2)c(C(N)=O)c1C` came in with an IC50 of 1.3 µM. Besides, the result in [7] was Active.
`NC(=O)c1c(N)sc2c1CCCC2` showed an IC50 in data set [1] of 14 µM.
In data set [1], `Cc1sc(NC(=O)c2ccco2)c(C(N)=O)c1C` came in with an IC50 of 3.4 µM.
Still for that read-out and setting: in the case of `COc1ccc(-c2nc3sc(C)c(C)c3c(=O)[nH]2)cc1` it was over 100 µM.
Still for that read-out and setting: to `Cc1sc(NC(=O)c2ccc(Br)o2)c(C(N)=O)c1C` belongs 1.7 µM.
Turning to `COc1ccccc1NC(=O)c1c(NC(=O)Cc2ccccc2)sc2c1CCCCC2`, the results for the IC50 in data set [2] and in data set [1] were 54 µM and over 500 µM, respectively. Further, in [3], half-maximal cytotoxicity (CC50) was put at 141 µM.
In data set [1], `Cc1sc(NC(=O)C2CCCO2)c(C(N)=O)c1C` (centres undefined) gave an IC50 of 27.3 µM.
In data set [1], `CCOc1ccc(NC(=O)c2c(NC(=O)c3ccccc3)sc3c2CCCCC3)cc1` came in with an IC50 of over 500 µM.
Take `Cc1sc2nc(-c3ccc([N+](=O)[O-])cc3)[nH]c(=O)c2c1C`: in [8], the inhibition entry was “inactive”. Also, 0.85 µM corresponded to half-maximal inhibition in data set [1] (IC50). Moreover, the outcome in data set [7] was Active.
On to `CCOc1ccc(NC(=O)c2c(NC(=O)c3ccco3)sc3c2CCCCC3)cc1`, for which half-maximal inhibition in data set [1] (IC50) was put at 4.2 µM.
`Cc1onc(-c2ccccc2)c1C(=O)Nc1sc(C)c(C)c1C(N)=O`: the half-inhibitory concentration (IC50) in data set [1] turned out to be 2.9 µM.
Same read-out and setting: to `Cc1sc(NC(=O)C2CC3CCC2C3)c(C(N)=O)c1C` (centres undefined) belongs 21 µM; to `Cc1sc(N)c(C(N)=O)c1C`, over 500 µM; to `O=C(Nc1sc2c(c1C(=O)Nc1cccc3ccccc13)CCCCC2)c1ccccc1F`, over 500 µM.
Same read-out and setting: in the case of `Cc1ccc(NC(=O)c2c(NC(=O)c3ccccc3F)sc3c2CCCCC3)cc1` it was over 500 µM.
For the compound `CC(C)c1ccc(O)c(=O)c(O)c1` [BETA-THUJAPLICINOL], the result in data set [4] was inactive. Moreover, the IC50 in [9] and in data set [10] was 0.25 µM in each case.
Take `Cc1sc(NC(=O)c2ccc3c(c2)OCO3)c(C(N)=O)c1C`: the IC50 worked out at 19 µM in data set [2] and 5.1 µM in data set [1]. In addition, the CC50 in [3] amounted to 38 µM.
As to `NC(=O)c1c(N)sc2c1CCC2`, in data set [1], the IC50 is over 500 µM.

For the origin of these results see ChEMBL document CHEMBL1671700, “Structure-activity analysis of vinylogous urea inhibitors of human immunodeficiency virus-encoded ribonuclease H” (Antimicrob Agents Chemother, 2010).
